Results on four compounds are retold here after ChEMBL document CHEMBL1629529, “Design, synthesis, and evaluation of diarylpyridines and diarylanilines as potent non-nucleoside HIV-1 reverse transcriptase inhibitors” (J Med Chem, 2010).

Data set [1] concerns Human immunodeficiency virus 1. Nature of the data set: Antiviral activity against HIV1. It counts as functional, organism-based.
A short description of data set [2]: (§1) Cytotoxicity in human MT2 cells after 4 day by XTT assay. The data set is classed as cell-based. The conditions noted are these: MT2 cells. The method in brief:
(§2)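 MT-2 cells (5 · 10^5/mL) were mixed with an equal volume of graded compound concentrations and incubated 4 days at 37 °C. XTT solution (1 mg/mL) containing 0.02 μM phenazine methosulphate was then added. After 4 h, absorbance at 450 nm was read.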
A general note: Formazan colour is commonly taken as a measure of viable cells.

Data set [3] deals with Human immunodeficiency virus 1. Put plainly: Antiviral activity against HIV1 NL4-3 infected in human TZM-bl cells after 2 days by luciferase reporter gene assay.
Data set [4] has as its system Human immunodeficiency virus 1. Nature of the data set: Antiviral activity against HIV1 3B infected in human MT2 cells assessed as reduction in p24 antigen level after 4 days by ELISA. It counts as functional, organism-based. The settings on record: Human immunodeficiency virus 1, 3B, MT2, 96 h; read-out: EC50. The method in brief:
(§3)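 MT-2 cells (10^4/well) were infected with 100 TCID50 virus in RPMI 1640 with 10% FBS, with or without graded compound concentrations, overnight. Supernatant was then replaced with compound-free medium. On day 4 post-infection, supernatant was mixed 1:1 with 5% Triton X-100 and p24 antigen was quantified by ELISA. Percent inhibition was converted to EC50 with CalcuSyn. Tested at least in triplicate.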
A general note: An ELISA detects its analyte on a solid surface through an enzyme-linked reagent.

Data set [5] can be described thus: Selectivity index, ratio of CC50 for human MT2 cells to EC50 for HIV1 3B. The data set is classed as toxicity, cell-based. The conditions noted are these: mt2. The method in brief: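 SI = CC50/EC50 (p24 ELISA). XTT (1 mg/mL) containing 0.02 μM PMS was added for 4 h, then absorbance was read at 450 nm. CC50 was calculated with CalcuSyn.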
Data set [6] has as its system Human immunodeficiency virus 1. Nature of the data set: Antiviral activity against multidrug resistant HIV1 RTMDR containing reverse transcriptase L74V, M41L, V106A and T215Y mutant infected in human TZM-bl cells after 2 days by luciferase reporter gene assay. The settings on record: Human immunodeficiency virus 1, RTMDR, 48 h. On the technique in general: A reporter such as luciferase makes a cellular process visible.

The test system of data set [7] is Human immunodeficiency virus 1. Nature of the data set: Resistance index, ratio of EC50 for multidrug resistant HIV1 A17 to EC50 for wild type HIV1 3B. The data set is classed as functional.
Data set [8] deals with MT2. Described as §1. It counts as cell-based. The settings on record: mt2, 96 h. The method in brief: as §2
Data set [9] can be described thus: Cytotoxicity in human TZM-bl cells after 4 day by XTT assay. The conditions noted are these: 96 h. It counts as cell-based.
Data set [10] has as its system Human immunodeficiency virus 1. Put plainly: Resistance index, ratio of EC50 for multidrug resistant HIV1 RTMDR to EC50 for wild type HIV1 NL4-3. It counts as functional.
Data set [11] relates to Human immunodeficiency virus 1. Nature of the data set: Antiviral activity against multidrug resistant HIV1 A17 containing reverse transcripatseK103N and Y181C mutation infected in human MT2 cells assessed as reduction in p24 antigen level after 4 days by ELISA. The data set is classed as functional, organism-based. The settings on record: Human immunodeficiency virus 1, A17, MT2, 96 h. The method in brief:
as §3

A short description of data set [12]: Selectivity index, ratio of CC50 for human TZM-bl cells to EC50 for HIV1 NL4-3. It counts as toxicity, cell-based.
[13] abbreviates: Human immunodeficiency virus 1, NL4-3, TZM-bl, 48 h, read-out: EC50.

The EC50 is the concentration giving half of the maximal effect. Compound `Cc1cc(C#N)cc(C)c1Oc1cc(Nc2ccc(C#N)cc2)c(N)cc1[N+](=O)[O-]` gave an EC50 in data set [1] of 3 nM.

The CC50 is the concentration that lowers cell viability or growth by half. High values mean better tolerance by the cells, low ones harm at low concentration. On to `C=CCc1cc(C)c(Oc2ccc([N+](=O)[O-])c(Nc3ccc(C#N)cc3)n2)c(C)c1`, for which, in data set [2], the midpoint of cytotoxicity, the CC50 at 96 h, lay at 39700 nM. Moreover, the EC50 entry in [3] (tzm-bl) was “Not Active”; in [4], 1340 nM. For the same compound, in data set [5], the “Ratio CC50/EC50” value worked out at 27.37.

Take `Cc1cc(/C=C/C#N)cc(C)c1Oc1ccc([N+](=O)[O-])c(Nc2ccc(C#N)cc2)c1`: the EC50 in data set [6] is 17 nM; in [3] (setting [13]), 10.4 nM; in data set [11] it was greater than 10000 nM; in data set [4] it was 37 nM. Moreover, the “Ratio EC50” value in [7] is greater than 270; in data set [10] it was 1.63. Moreover, the CC50 in [8] is greater than 100000 nM; in [9], greater than 48800 nM. Moreover, in data set [5], the “Ratio CC50/EC50” value is listed as greater than 2702. For the same compound, the selectivity ratio in data set [12] (TZM-bl cells, read-out: Ratio CC50/EC50) is 4690.

As to `Cc1cc(/C=C/C#N)cc(C)c1Oc1ccc(N)c(Nc2ccc(C#N)cc2)c1`, the EC50 in [6] is 1.79 nM; in data set [3] (setting [13]), 0.55 nM; in data set [11], 600 nM; in data set [4] it was less than 14 nM. Moreover, the “Ratio EC50” value was 43 in [7] and 3.25 in data set [10]. For the same compound, the CC50 in data set [8] came out at 8830 nM; in data set [9], 25000 nM. The “Ratio CC50/EC50” value in data set [5] is greater than 631; in [12] (tzm-bl) it was 45455.
